Test results published in ChEMBL document CHEMBL1145471, “Small molecule regulators of autophagy identified by an image-based high-throughput screen” (Proc Natl Acad Sci U S A, 2007).
Where a SMILES comes first, the peptide text is derived from it. [ ]: non-standard residue; d: D form. Nle = CCCC[C@H](N)C(=O)O

What was measured:
Format in all cases: functional
[1] = tested on: H4; experiment: Increase in long-lived protein degradation in human H4 cells after 1 hr relative to control; parameters: concentration or dose not given beside the values
[2] = tested on: H4; experiment: Increase in long-lived protein degradation in human H4 cells after 24 hrs relative to control; parameters: concentration or dose not given beside the values
[3] = tested on: H4; experiment: Increase in light chain 3-GFP+ autophagosome vesicle number per cell in human H4 cells at 6.5 uM after 24 hrs by high throughput fluorescence microscopy relative to control
Outline: (§1)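 H4 cells stably expressing LC3-GFP, kept in DMEM/10% FBS at 37°C, 5% CO2, were seeded in 96-well plates and exposed to compound for 24 h. Cells were then fixed in 4% paraformaldehyde and stained with 3 μg/ml DAPI. Automated fluorescence microscopy scored the number, size and intensity of LC3-GFP spots. Values are percent of DMSO wells, in triplicate, mean ± SD. Rapamycin served as positive control.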

[4] = tested on: H4; experiment: Increase in long-lived protein degradation in human H4 cells after 2 hrs relative to control; parameters: concentration or dose not given beside the values
[5] = tested on: H4; experiment: Effect on FYVE-RFP+ vesicle intensity per cell in human H4 cells after 8 hrs relative to control; parameters: concentration or dose not given beside the values
Outline: (§2)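 H4 cells stably expressing FYVE-RFP (H4-FYVE), grown in DMEM with 10% FBS, penicillin/streptomycin and 2 mM L-glutamine at 37°C, 5% CO2, seeded in 96-well plates and exposed to compound. Fixed in 4% paraformaldehyde, nuclei stained with 3 μg/ml DAPI, FYVE-RFP+ vesicles quantified by high-throughput fluorescence microscopy against DMSO control. Triplicate wells, mean ± SD.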

[6] = tested on: H4; experiment: Increase in light chain 3-GFP+ autophagosome vesicle area per cell in human H4 cells at 6.5 uM after 24 hrs by high throughput fluorescence microscopy relative to control
Outline: (§3)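 H4 cells stably expressing LC3-GFP, seeded in 96-well plates and exposed to compound for 24 h; fixed in 4% paraformaldehyde, nuclei stained with 3 μg/ml DAPI. Automated fluorescence microscopy scored number, size and intensity of LC3-GFP spots; values expressed relative to DMSO-treated wells, rapamycin positive control. Triplicate wells, mean ± SD; experiments repeated three times.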

[7] = tested on: H4; experiment: Effect on FYVE-RFP+ vesicle intensity per cell in human H4 cells after 4 hrs relative to control; parameters: concentration or dose not given beside the values; outline: as §2
[8] = tested on: H4; experiment: Effect on FYVE-RFP+ vesicle intensity per cell in human H4 cells after 2 hrs relative to control; parameters: concentration or dose not given beside the values; outline: as §2
[9] = tested on: H4; experiment: Increase in light chain 3-GFP+ autophagosome vesicle intensity per cell in human H4 cells at 6.5 uM after 24 hrs by high throughput fluorescence microscopy relative to control; outline: as §3
[10] = tested on: H4; experiment: Increase in long-lived protein degradation in human H4 cells after 4 hrs relative to control; parameters: concentration or dose not given beside the values
[11] = tested on: H4; experiment: Induction of light chain 3-GFP level in human H4 cells at 6.5 uM after 24 hrs by high throughput fluorescence microscopy relative to control; outline: as §1
[12] = tested on: H4; experiment: Induction of light chain 3-GFP level in human H4 cells at 6.3 uM after 24 hrs by high throughput fluorescence microscopy relative to control; outline: as §1
[13] = tested on: H4; experiment: Increase in light chain 3-GFP+ autophagosome vesicle intensity per cell in human H4 cells at 6.3 uM after 24 hrs by high throughput fluorescence microscopy relative to control; outline: as §3
[14] = tested on: H4; experiment: Increase in light chain 3-GFP+ autophagosome vesicle area per cell in human H4 cells at 6.3 uM after 24 hrs by high throughput fluorescence microscopy relative to control; outline: as §3
[15] = tested on: H4; experiment: Increase in light chain 3-GFP+ autophagosome vesicle number per cell in human H4 cells at 6.3 uM after 24 hrs by high throughput fluorescence microscopy relative to control; outline: as §1
[16] = tested on: H4; experiment: Increase in light chain 3-GFP+ autophagosome vesicle area per cell in human H4 cells at 4.8 uM after 24 hrs by high throughput fluorescence microscopy relative to control; outline: as §3
[17] = tested on: H4; experiment: Increase in light chain 3-GFP+ autophagosome vesicle number per cell in human H4 cells at 4.8 uM after 24 hrs by high throughput fluorescence microscopy relative to control; outline: as §1
[18] = tested on: H4; experiment: Increase in light chain 3-GFP+ autophagosome vesicle intensity per cell in human H4 cells at 4.8 uM after 24 hrs by high throughput fluorescence microscopy relative to control; outline: as §3
[19] = tested on: H4; experiment: Induction of light chain 3-GFP level in human H4 cells at 4.8 uM after 24 hrs by high throughput fluorescence microscopy relative to control; outline: as §1
[20] = tested on: H4; experiment: Increase in light chain 3-GFP+ autophagosome vesicle area per cell in human H4 cells at 4.3 uM after 24 hrs by high throughput fluorescence microscopy relative to control
Outline: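 H4 cells stably expressing LC3-GFP, seeded in 96-well plates and exposed to compound for 24 h; screening concentrations were 3–12 μM, with rapamycin 0.22 μM and bafilomycin A1 0.40 μM. Cells fixed in 4% paraformaldehyde and stained with 3 μg/ml DAPI. Number, size and intensity of LC3-GFP spots measured by high-throughput fluorescence microscopy and expressed as percent of DMSO-treated wells. Rapamycin was the positive control. Triplicate wells, mean ± SD; experiments repeated three times.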

[21] = tested on: H4; experiment: Induction of light chain 3-GFP level in human H4 cells at 4.3 uM after 24 hrs by high throughput fluorescence microscopy relative to control
Outline: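 H4 cells stably expressing LC3-GFP, grown in DMEM with 10% FBS, penicillin/streptomycin and 2 mM L-glutamine at 37°C, 5% CO2. Cells were seeded in 96-well plates and exposed to library compounds at 3–12 μM for 24 h, then fixed in 4% paraformaldehyde and stained with 3 μg/ml DAPI. LC3-GFP spot number, size and intensity were measured by high-throughput fluorescence microscopy and expressed relative to DMSO. Triplicates, mean ± SD.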

[22] = tested on: H4; experiment: Increase in light chain 3-GFP+ autophagosome vesicle number per cell in human H4 cells at 4.3 uM after 24 hrs by high throughput fluorescence microscopy relative to control
Outline: (§4)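 H4 cells stably expressing LC3-GFP were grown in DMEM with 10% FBS and 2 mM L-glutamine at 37°C, 5% CO2. They were exposed to each compound for 24 h, with DMSO as negative and rapamycin as positive control. Cells were then fixed in 4% paraformaldehyde and stained with 3 μg/ml DAPI. High-throughput fluorescence imaging scored LC3-GFP spot number, size and intensity, expressed relative to DMSO. Mean ± SD of triplicates; experiments repeated three times.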

[23] = tested on: H4; experiment: Increase in light chain 3-GFP+ autophagosome vesicle intensity per cell in human H4 cells at 4.3 uM after 24 hrs by high throughput fluorescence microscopy relative to control; outline: as §4

SMILES	Activity [1]	Activity [2]	Activity [4]	Activity [5]	Activity [7]	Activity [8]	Activity [10]	Activity [12]	Activity [13]	Activity [14]	Activity [15]	Activity [20]	Activity [21]	Activity [22]	Activity [23]	other results
CCCC[C@@H](C=O)NC(=O)[C@H](CC(C)C)NC(=O)[C@H](CC(C)C)NC(C)=O (Ac-Leu-Leu-[Nle]-aldehyde)	124.56%	95.45%	104.95%	88.42%	84.85%	72.86%	91.35%									Activity [3]: 277.88%; Activity [6]: 362.79%; Activity [9]: 495.29%; Activity [11]: 96.31%
CCCNC(=O)[C@H]1O[C@@H]1C(=O)N[C@H](C(=O)N1CCC[C@H]1C(=O)OC)[C@@H](C)CC	115.2%	89.11%	110.18%	86.43%	79.82%	65.94%	81%	132.2%	272.48%	239.2%	197.44%					
C/C1=C/C(=O)O[C@@H]2C[C@@H](CC[C@H](C)/C=C\CC1)O[C@@](O)([C@@H]1CSC(=O)N1)C2 [LATRUNCULIN B]								27.55%	723.64%	334.83%	263.28%					
CNc1ccc2oc(C[C@@H]3OC4(CC[C@@H]3C)O[C@H]([C@@H](C)C(=O)c3ccc[nH]3)[C@H](C)C[C@H]4C)nc2c1C(=O)O (stereo partly drawn)																Activity [16]: 172.66%; Activity [17]: 181.04%; Activity [18]: 15083%; Activity [19]: 49.3%
COc1cc([C@@H]2c3cc4c(cc3[C@@H](O[C@@H]3O[C@@H]5CO[C@@H](C)O[C@H]5[C@H](O)[C@H]3O)[C@H]3COC(=O)[C@H]23)OCO4)cc(OC)c1O [ETOPOSIDE]												306.93%	48.17%	275.6%	335.9%	
C=CCNC1=C2C[C@@H](C)C[C@H](OC)[C@H](O)[C@@H](C)/C=C(\C)[C@H](OC(N)=O)[C@@H](OC)/C=C\C=C(/C)C(=O)NC(=CC1=O)C2=O [TANESPIMYCIN]												364.98%	66.89%	293.36%	385.49%	
